The results in this text go back to ChEMBL document CHEMBL1123963, “Conformational preference for the binding of biaryl substrates and inhibitors to the active site of phenylethanolamine N-methyltransferase” (J Med Chem, 1988).

Series [1] is described as follows: Activity of the substrate is measured as the ratio of 100*Vmax/Km. The method, boiled down:
(§1)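 Bovine adrenal PNMT, purified through the isoelectric precipitation step, was used. The radiochemical assay contained phosphate buffer (pH 8.0), unlabeled AdoMet, [methyl-3H]AdoMet and enzyme, incubated 30 min at 37 °C. It was stopped with borate buffer (pH 10) and extracted into toluene-isoamyl alcohol (7:3). Km and Vmax came from at least five concentrations of the variable substrate; compounds were tested as hydrochloride salts.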

The target in series [2] is T1, Phenylethanolamine N-methyltransferase (Bos taurus, UniProt P10938).
T1 sequence (P10938 whole entry): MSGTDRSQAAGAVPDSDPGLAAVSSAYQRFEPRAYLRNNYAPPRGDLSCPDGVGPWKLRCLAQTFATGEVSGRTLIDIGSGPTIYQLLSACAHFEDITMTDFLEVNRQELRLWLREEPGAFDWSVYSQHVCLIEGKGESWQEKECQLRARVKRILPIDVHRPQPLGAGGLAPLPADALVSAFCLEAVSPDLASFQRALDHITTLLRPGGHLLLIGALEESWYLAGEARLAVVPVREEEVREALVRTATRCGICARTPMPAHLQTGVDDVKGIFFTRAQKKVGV
Kind of series: In vitro inhibition of compound towards phenylethanolamine N-methyltransferase(PNMT) isolated from bovine adrenal glands. The method, boiled down:
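Inhibition was measured on bovine adrenal PNMT partially purified through the isoelectric precipitation step. The radiochemical assay used phosphate buffer (pH 8.0) with unlabeled and [methyl-3H]AdoMet, 30 min at 37 °C. It was quenched with pH 10 borate buffer and extracted into toluene-isoamyl alcohol (7:3). Ki came from at least three inhibitor concentrations with phenylethanolamine as the variable substrate; compounds were tested as hydrochloride salts.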

Substrate in series [3]: NCC(O)c1ccc2c(c1)Cc1ccccc1-2
Briefly: (§2) In vitro enzyme kinetics (PNMT) of the compound expressed as Michaelis constant isolated from bovine adrenal glands. The method, boiled down:
as §1

Substrate in series [4]: NC[C@@H](O)c1ccccc1
The description is as §2. The method, boiled down: as §1

Substrate in series [5]: NCC(O)c1cccc2c1Cc1ccccc1-2
The description is as §2. The method, boiled down:
as §1

Substrate in series [6]: NCC(O)c1ccc(-c2ccccc2)cc1
The description is as §2. The method, boiled down:
as §1

Substrate in series [7]: NCC(O)c1ccc2c(c1)Cc1ccccc1-2
Kind of series: (§3) In vitro enzyme kinetics (PNMT)of the compound expressed as turnover rate isolated from bovine adrenal glands. The method, boiled down:
as §1

Substrate in series [8]: NC[C@@H](O)c1ccccc1
The description is as §3. The method, boiled down:
as §1

Substrate in series [9]: NCC(O)c1cccc2c1Cc1ccccc1-2
The description is as §3. The method, boiled down: as §1

Substrate in series [10]: NCC(O)c1cccc(-c2ccccc2)c1
Described as §3. The method, boiled down:
as §1

Substrate in series [11]: NCC(O)c1ccc(-c2ccccc2)cc1
Described as §3. The method, boiled down: as §1

In the case of `NCC(O)c1cccc(-c2ccccc2)c1` (stereo unspecified), the Ratio in [1] came to 0.07.

As for `CC(N)c1ccc2c(c1)Cc1ccccc1-2` (stereo unspecified), the Ki in [2] came out at 185 µM.

Consider `CC(N)c1cccc2c1Cc1ccccc1-2` (stereo unspecified), for which the affinity in series [2] corresponds to a Ki of 4.14 µM.

Regarding `NC[C@@H](O)c1ccccc1`, the Ratio in series [1] was determined as 3.1.

`NCC(O)c1cccc2c1Cc1ccccc1-2` (stereo unspecified): the Ratio in series [1] was determined as 0.015.

For the molecule `NCC(O)c1ccc(-c2ccccc2)cc1` (stereo unspecified), the Ratio in [1] was 5.2.

`NCC(O)c1ccc2c(c1)Cc1ccccc1-2` (stereo unspecified): in series [1], the Ratio was 6.7.

B1: Phenylethanolamine N-methyltransferase (Bos taurus), P10938 (protein)
chain: T1 sequence (P10938 whole entry)
For B1, the Km was determined as 26.3 µM in [3], 70 µM in series [4], 297 µM in [5] and 82 µM in [6]. In addition, the Vmax (nM min-1 (mg of protein)-1) is 1.76 in [7]; 2.2 in series [8]; 0.046 in [9]; 0.46 in [10]; 4.3 in series [11].

Usually Ki stands for the equilibrium dissociation constant of an inhibitor or competing ligand from its target. The Km is the substrate concentration at which the rate is half of its maximum.
